From ChEMBL document CHEMBL1629503, “Novel conformationally restricted triazole derivatives with potent antifungal activity” (2010)
Values after ≈ are worked out from the molar mass of the structure shown.

Experiments:
Type in all cases: functional
Candida albicans = test: Antifungal activity against Candida albicans after 24 hrs by serial dilution method
How it was run: (§1)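 Broth microdilution MIC per NCCLS recommendations in 96-well plates, using RPMI 1640 buffered with 0.165 M MOPS. Strains were ATCC or clinical isolates. Compounds were dissolved in DMSO and serially diluted in medium. Yeasts were incubated at 35 °C and growth was read at 24 h. MIC80 is the lowest concentration giving […] of control growth (turbidity).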

Cryptococcus neoformans = test: Antifungal activity against Cryptococcus neoformans after 72 hrs by serial dilution method
How it was run: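 Yeast MIC by NCCLS serial microdilution in RPMI 1640 with 0.165 M MOPS, using an ATCC strain or clinical isolate. Test agents came from DMSO stocks diluted in medium. Incubation was at 35 °C with the read at 72 h. MIC80 is the lowest concentration at which turbidity was […] of drug-free control growth.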

Candida tropicalis = test: Antifungal activity against Candida tropicalis after 24 hrs by serial dilution method; how it was run: as §1
Candida parapsilosis = test: Antifungal activity against Candida parapsilosis after 24 hrs by serial dilution method; conditions: Lodderomyces parapsilosis; how it was run: as §1
Kluyveromyces marxianus = test: Antifungal activity against Candida kefyr after 24 hrs by serial dilution method; how it was run: as §1
Trichophyton rubrum = test: Antifungal activity against Trichophyton rubrum after 7 days by serial dilution method; conditions: 168 h
How it was run: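 Dermatophyte MIC by NCCLS-based serial dilution in 96-well plates, in RPMI 1640 buffered with 0.165 M MOPS. Compounds were dissolved in DMSO and diluted in growth medium. Incubation was at 28 °C. Strain was ATCC or clinical isolate. MIC80 is the lowest concentration reducing turbidity to […] of growth control.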

Aspergillus fumigatus = test: Antifungal activity against Aspergillus fumigatus after 7 days by serial dilution method; conditions: 168 h
How it was run: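 Mould susceptibility by NCCLS serial dilution in 96-well plates, using MOPS-buffered (0.165 M) RPMI 1640 medium. Compounds were dissolved in DMSO and serially diluted in medium. Isolates were from ATCC or clinical sources. The endpoint MIC80 is the lowest concentration giving turbidity […] of control growth.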

Compound: CN(CC(O)(Cn1cncn1)c1ccc(F)cc1F)C1CCN(Cc2ccc(Cl)c(Cl)c2)CC1 (stereo not given)
- MIC80 (Candida albicans): 0.0625 mg/L (≈ 0.122 µM)
- MIC80 (Cryptococcus neoformans): 0.25 mg/L (≈ 0.49 µM)
- MIC80 (Candida tropicalis): 0.0625 mg/L (≈ 0.122 µM)
- MIC80 (Candida parapsilosis): 0.0625 mg/L (≈ 0.122 µM)
- MIC80 (Kluyveromyces marxianus): 0.25 mg/L (≈ 0.49 µM)
- MIC80 (Trichophyton rubrum): 0.25 mg/L (≈ 0.49 µM)
- MIC80 (Aspergillus fumigatus): 4 mg/L (≈ 7.84 µM)

Compound: CN(CC(O)(Cn1cncn1)c1ccc(F)cc1F)C1CCN(Cc2ccccc2)CC1 (stereo not given)
- MIC80 (Candida albicans): 0.25 mg/L (≈ 0.566 µM)
- MIC80 (Cryptococcus neoformans): 1 mg/L (≈ 2.26 µM)
- MIC80 (Candida tropicalis): 1 mg/L (≈ 2.26 µM)
- MIC80 (Candida parapsilosis): 0.25 mg/L (≈ 0.566 µM)
- MIC80 (Kluyveromyces marxianus): 1 mg/L (≈ 2.26 µM)
- MIC80 (Trichophyton rubrum): 1 mg/L (≈ 2.26 µM)
- MIC80 (Aspergillus fumigatus): 64 mg/L (≈ 145 µM)

Compound: CN(CC(O)(Cn1cncn1)c1ccc(F)cc1F)C1CCN(Cc2ccc([N+](=O)[O-])cc2)CC1 (stereo not given)
- MIC80 (Candida albicans): 0.0625 mg/L (≈ 0.128 µM)
- MIC80 (Cryptococcus neoformans): 0.25 mg/L (≈ 0.514 µM)
- MIC80 (Candida tropicalis): 0.25 mg/L (≈ 0.514 µM)
- MIC80 (Candida parapsilosis): 0.0625 mg/L (≈ 0.128 µM)
- MIC80 (Kluyveromyces marxianus): 1 mg/L (≈ 2.06 µM)
- MIC80 (Trichophyton rubrum): 0.25 mg/L (≈ 0.514 µM)
- MIC80 (Aspergillus fumigatus): 4 mg/L (≈ 8.22 µM)

Compound: CN(CC(O)(Cn1cncn1)c1ccc(F)cc1F)C1CCN(Cc2ccc(Br)cc2)CC1 (stereo not given)
- MIC80 (Candida albicans): 0.0625 mg/L (≈ 0.12 µM)
- MIC80 (Cryptococcus neoformans): 0.25 mg/L (≈ 0.48 µM)
- MIC80 (Candida tropicalis): 0.25 mg/L (≈ 0.48 µM)
- MIC80 (Candida parapsilosis): 0.0625 mg/L (≈ 0.12 µM)
- MIC80 (Kluyveromyces marxianus): 1 mg/L (≈ 1.92 µM)
- MIC80 (Trichophyton rubrum): 0.25 mg/L (≈ 0.48 µM)
- MIC80 (Aspergillus fumigatus): 4 mg/L (≈ 7.69 µM)

Compound: CN(CC(O)(Cn1cncn1)c1ccc(F)cc1F)C1CCN(Cc2ccccc2Cl)CC1 (stereo not given)
- MIC80 (Candida albicans): 0.25 mg/L (≈ 0.525 µM)
- MIC80 (Cryptococcus neoformans): 0.25 mg/L (≈ 0.525 µM)
- MIC80 (Candida tropicalis): 0.25 mg/L (≈ 0.525 µM)
- MIC80 (Candida parapsilosis): 0.0625 mg/L (≈ 0.131 µM)
- MIC80 (Kluyveromyces marxianus): 1 mg/L (≈ 2.1 µM)
- MIC80 (Trichophyton rubrum): 1 mg/L (≈ 2.1 µM)
- MIC80 (Aspergillus fumigatus): 4 mg/L (≈ 8.4 µM)

Compound: CN(CC(O)(Cn1cncn1)c1ccc(F)cc1F)C1CCN(Cc2ccc(Cl)cc2Cl)CC1 (stereo not given)
- MIC80 (Candida albicans): 0.0625 mg/L (≈ 0.122 µM)
- MIC80 (Cryptococcus neoformans): 0.25 mg/L (≈ 0.49 µM)
- MIC80 (Candida tropicalis): 0.0625 mg/L (≈ 0.122 µM)
- MIC80 (Candida parapsilosis): 0.0625 mg/L (≈ 0.122 µM)
- MIC80 (Kluyveromyces marxianus): 0.25 mg/L (≈ 0.49 µM)
- MIC80 (Trichophyton rubrum): 0.25 mg/L (≈ 0.49 µM)
- MIC80 (Aspergillus fumigatus): 4 mg/L (≈ 7.84 µM)

Compound: CN(CC(O)(Cn1cncn1)c1ccc(F)cc1F)C1CCN(Cc2cccc(Cl)c2)CC1 (stereo not given)
- MIC80 (Candida albicans): 0.0625 mg/L (≈ 0.131 µM)
- MIC80 (Cryptococcus neoformans): 0.0625 mg/L (≈ 0.131 µM)
- MIC80 (Candida tropicalis): 0.25 mg/L (≈ 0.525 µM)
- MIC80 (Candida parapsilosis): 0.0625 mg/L (≈ 0.131 µM)
- MIC80 (Kluyveromyces marxianus): 1 mg/L (≈ 2.1 µM)
- MIC80 (Trichophyton rubrum): 0.25 mg/L (≈ 0.525 µM)
- MIC80 (Aspergillus fumigatus): 1 mg/L (≈ 2.1 µM)

Compound: CN(CC(O)(Cn1cncn1)c1ccc(F)cc1F)C1CCN(Cc2ccc(C#N)cc2)CC1 (stereo not given)
- MIC80 (Candida albicans): 0.0625 mg/L (≈ 0.134 µM)
- MIC80 (Cryptococcus neoformans): 0.0625 mg/L (≈ 0.134 µM)
- MIC80 (Candida tropicalis): 0.25 mg/L (≈ 0.536 µM)
- MIC80 (Candida parapsilosis): 0.25 mg/L (≈ 0.536 µM)
- MIC80 (Kluyveromyces marxianus): 0.0625 mg/L (≈ 0.134 µM)
- MIC80 (Trichophyton rubrum): 0.0625 mg/L (≈ 0.134 µM)
- MIC80 (Aspergillus fumigatus): 1 mg/L (≈ 2.14 µM)

Compound: CN(CC(O)(Cn1cncn1)c1ccc(F)cc1F)C1CCN(Cc2cccc(Br)c2)CC1 (stereo not given)
- MIC80 (Candida albicans): 0.0625 mg/L (≈ 0.12 µM)
- MIC80 (Cryptococcus neoformans): 0.25 mg/L (≈ 0.48 µM)
- MIC80 (Candida tropicalis): 0.0625 mg/L (≈ 0.12 µM)
- MIC80 (Candida parapsilosis): 0.0625 mg/L (≈ 0.12 µM)
- MIC80 (Kluyveromyces marxianus): 0.25 mg/L (≈ 0.48 µM)
- MIC80 (Trichophyton rubrum): 0.25 mg/L (≈ 0.48 µM)
- MIC80 (Aspergillus fumigatus): 1 mg/L (≈ 1.92 µM)

Compound: CN(CC(O)(Cn1cncn1)c1ccc(F)cc1F)C1CCN(Cc2ccccc2F)CC1 (stereo not given)
- MIC80 (Candida albicans): 0.25 mg/L (≈ 0.544 µM)
- MIC80 (Cryptococcus neoformans): 0.25 mg/L (≈ 0.544 µM)
- MIC80 (Candida tropicalis): 0.25 mg/L (≈ 0.544 µM)
- MIC80 (Candida parapsilosis): 0.25 mg/L (≈ 0.544 µM)
- MIC80 (Kluyveromyces marxianus): 0.25 mg/L (≈ 0.544 µM)
- MIC80 (Trichophyton rubrum): 1 mg/L (≈ 2.18 µM)
- MIC80 (Aspergillus fumigatus): 16 mg/L (≈ 34.8 µM)

Compound: CN(CC(O)(Cn1cncn1)c1ccc(F)cc1F)C1CCN(Cc2ccc(F)cc2)CC1 (stereo not given)
- MIC80 (Candida albicans): 0.25 mg/L (≈ 0.544 µM)
- MIC80 (Cryptococcus neoformans): 0.25 mg/L (≈ 0.544 µM)
- MIC80 (Candida tropicalis): 0.25 mg/L (≈ 0.544 µM)
- MIC80 (Candida parapsilosis): 0.25 mg/L (≈ 0.544 µM)
- MIC80 (Kluyveromyces marxianus): 0.25 mg/L (≈ 0.544 µM)
- MIC80 (Trichophyton rubrum): 1 mg/L (≈ 2.18 µM)
- MIC80 (Aspergillus fumigatus): 16 mg/L (≈ 34.8 µM)

Compound: COc1cccc(CN2CCC(N(C)CC(O)(Cn3cncn3)c3ccc(F)cc3F)CC2)c1 (stereo not given)
- MIC80 (Candida albicans): 0.25 mg/L (≈ 0.53 µM)
- MIC80 (Cryptococcus neoformans): 0.25 mg/L (≈ 0.53 µM)
- MIC80 (Candida tropicalis): 0.25 mg/L (≈ 0.53 µM)
- MIC80 (Candida parapsilosis): 0.25 mg/L (≈ 0.53 µM)
- MIC80 (Kluyveromyces marxianus): 0.25 mg/L (≈ 0.53 µM)
- MIC80 (Trichophyton rubrum): 1 mg/L (≈ 2.12 µM)
- MIC80 (Aspergillus fumigatus): 64 mg/L (≈ 136 µM)

Compound: Cc1ccccc1CN1CCC(N(C)CC(O)(Cn2cncn2)c2ccc(F)cc2F)CC1 (stereo not given)
- MIC80 (Candida albicans): 0.0625 mg/L (≈ 0.137 µM)
- MIC80 (Cryptococcus neoformans): 0.25 mg/L (≈ 0.549 µM)
- MIC80 (Candida tropicalis): 0.25 mg/L (≈ 0.549 µM)
- MIC80 (Candida parapsilosis): 0.25 mg/L (≈ 0.549 µM)
- MIC80 (Kluyveromyces marxianus): 0.25 mg/L (≈ 0.549 µM)
- MIC80 (Trichophyton rubrum): 1 mg/L (≈ 2.2 µM)
- MIC80 (Aspergillus fumigatus): 64 mg/L (≈ 140 µM)

Compound: CC(C)c1ccc(CN2CCC(N(C)CC(O)(Cn3cncn3)c3ccc(F)cc3F)CC2)cc1 (stereo not given)
- MIC80 (Candida albicans): 0.0156 mg/L (≈ 0.0323 µM)
- MIC80 (Cryptococcus neoformans): 0.25 mg/L (≈ 0.517 µM)
- MIC80 (Candida tropicalis): 0.25 mg/L (≈ 0.517 µM)
- MIC80 (Candida parapsilosis): 0.25 mg/L (≈ 0.517 µM)
- MIC80 (Kluyveromyces marxianus): 0.25 mg/L (≈ 0.517 µM)
- MIC80 (Trichophyton rubrum): 0.25 mg/L (≈ 0.517 µM)
- MIC80 (Aspergillus fumigatus): 16 mg/L (≈ 33.1 µM)

Compound: OC(Cn1cncn1)(Cn1cncn1)c1ccc(F)cc1F [FLUCONAZOLE]
- MIC80 (Candida albicans): 0.25 mg/L (≈ 0.816 µM)
- MIC80 (Cryptococcus neoformans): 0.0625 mg/L (≈ 0.204 µM)
- MIC80 (Candida tropicalis): 1 mg/L (≈ 3.27 µM)
- MIC80 (Candida parapsilosis): 0.25 mg/L (≈ 0.816 µM)
- MIC80 (Kluyveromyces marxianus): 1 mg/L (≈ 3.27 µM)
- MIC80 (Trichophyton rubrum): 1 mg/L (≈ 3.27 µM)
- MIC80 (Aspergillus fumigatus): > 64 mg/L
